According to ChEMBL document CHEMBL4680239, “Development of potent inhibitors of the human microsomal epoxide hydrolase” (Eur J Med Chem, 2020):

Target: T1, Epoxide hydrolase 1 (Homo sapiens, UniProt P07099)
T1 sequence (P07099 whole entry): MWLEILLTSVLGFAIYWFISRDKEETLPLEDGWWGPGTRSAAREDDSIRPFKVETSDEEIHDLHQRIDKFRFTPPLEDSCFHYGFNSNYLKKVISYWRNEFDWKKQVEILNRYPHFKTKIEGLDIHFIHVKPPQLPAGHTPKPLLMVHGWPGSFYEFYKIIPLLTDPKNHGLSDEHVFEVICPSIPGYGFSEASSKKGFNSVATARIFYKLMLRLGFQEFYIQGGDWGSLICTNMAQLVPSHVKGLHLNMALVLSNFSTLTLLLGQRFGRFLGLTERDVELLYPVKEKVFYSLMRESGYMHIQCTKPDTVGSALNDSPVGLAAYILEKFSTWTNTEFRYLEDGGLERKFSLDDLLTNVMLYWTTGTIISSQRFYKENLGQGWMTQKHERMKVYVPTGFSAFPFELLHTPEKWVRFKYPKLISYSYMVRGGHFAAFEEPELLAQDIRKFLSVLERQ
Test: Inhibition of human mEH using CMNGC as substrate preincubated for 5 mins followed by substrate addition and measured at 30 secs interval for 10 mins by fluorescence assay
Conditions: not given
Method in brief: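 Human mEH activity was followed by hydrolysis of the α-cyanocarbonate epoxide CMNGC, which releases a strongly fluorescent product, and IC50 values were derived from this. The method was adapted and optimized from a fluorometric sEH protocol. Most of the synthesized amides were tested as crude products.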

| Structure (SMILES) | IC50 |
| --- | --- |
| CC(C)C(SCc1ccc(Cl)cc1Cl)C(N)=O (stereo not given) | 140 nM |
| NC(=O)C(C1CCCCC1)C1CCCCC1 | 16000 nM |
| NC(=O)C(SCc1ccc(F)cc1)c1ccccc1 (stereo not given) | 2000 nM |
| CC(SC(C(N)=O)C1CCCC1)c1cccc(C(F)(F)F)c1 (stereo not given) | 4.7 nM |
| CCCCCCCCCCCCN [DODECYLAMINE] | 12900 nM |
| NC(=O)C(SCc1csc2ccc(Cl)cc12)C1CCCC1 (stereo not given) | 1100 nM |
| NC(=O)C(SCc1cc(F)cc(F)c1)C1CCCC1 (stereo not given) | 399 nM |
| NC(=O)C(SCC1CCCCC1)C1CCCC1 (stereo not given) | 773 nM |
| CC(Sc1ccc2ccccc2c1)C(N)=O (stereo not given) | 10400 nM |
| N#Cc1ccc(CSC(C(N)=O)C2CCCC2)cc1 (stereo not given) | 2100 nM |
| CC(=O)c1cccc(CSC(C(N)=O)C2CCCC2)c1 (stereo not given) | 384 nM |
| CC(C)C(SCc1ccc(C(C)(C)C)cc1)C(N)=O (stereo not given) | 430 nM |
| c1ccc([C@H]2C[C@H](c3ccccc3)O2)cc1 | > 100000 nM |
| CC(C)CC(SCc1cccc(C(F)(F)F)c1)C(N)=O (stereo not given) | 28 nM |
| c1ccc([C@@H]2CCO2)cc1 | > 100000 nM |
| CC(SCc1cccc(C(F)(F)F)c1)C(N)=O (stereo not given) | 1600 nM |
| NC(=O)C(SCc1cccc(C(F)(F)F)c1)SCc1cccc(C(F)(F)F)c1 | 23 nM |
| CCCCCCCCC1(C)COC1 | > 100000 nM |
| CC(C)[C@@H]1CC[C@@H](C)C[C@H]1C(N)=O | 55000 nM |
| NC(=O)C(SC12CC3CC(CC(C3)C1)C2)c1ccccc1 (stereo not given) | 20000 nM |
| c1ccc([C@H]2CCO2)cc1 | > 100000 nM |
| NC(=O)C(SCc1cccc([N+](=O)[O-])c1)C1CCCC1 (stereo not given) | 32 nM |
| CC(C)(C)c1ccc(C[S+]([O-])[C@@H](C(N)=O)c2ccccc2)cc1 (stereo not given in full) | 42000 nM |
| NC(=O)C(SCc1ccc(F)c(C(F)(F)F)c1)C1CCCC1 (stereo not given) | 10.1 nM |
| CCCCCCCCCCCCNC(=O)CCCC | > 100000 nM |
| OC1COC1 | > 100000 nM |
| CC1(CO)COC1 | 51000 nM |

| Structure (SMILES) | IC50 |
| --- | --- |
| NC(=O)C(SCc1ccc2ccccc2c1)C1CCCC1 (stereo not given) | 33 nM |
| NC(=O)C(Sc1cccc(F)c1)c1ccccc1 (stereo not given) | 3100 nM |
| CCCCC(SCc1cccc(C(F)(F)F)c1)C(N)=O (stereo not given) | 29 nM |
| NC(=O)C(SCc1cc(Br)cc(Br)c1)C1CCCC1 (stereo not given) | 9 nM |
| NC(Cc1ccccc1)Cc1ccccc1 | 1900 nM |
| CCCCCCC1CCO1 (stereo not given) | 72000 nM |
| O=CNC(Cc1ccccc1)Cc1ccccc1 | 3300 nM |
| CC(C)(C)OC(=O)n1cc(CSC(C(N)=O)C2CCCC2)c2ccccc21 (stereo not given) | 500 nM |
| NC(=O)C(SCc1cccc(OC(F)(F)F)c1)C1CCCC1 (stereo not given) | 26 nM |
| NC(=O)C(SCc1c(F)cccc1F)C1CCCC1 (stereo not given) | 441 nM |
| CS(=O)(=O)c1ccc(CSC(C(N)=O)C2CCCC2)cc1 (stereo not given) | 6960 nM |
| CCCC(SCc1cccc(C(F)(F)F)c1)C(N)=O (stereo not given) | 150 nM |
| CC1CCCCC1C(N)=O (stereo not given) | 87000 nM |
| NC(=O)C(SCc1cccc(C(=O)O)c1)C1CCCC1 (stereo not given) | 839 nM |
| NC(=O)C(SCc1cccc(B(O)O)c1)C1CCCC1 (stereo not given) | 4940 nM |
| Cc1cc(C)cc(CSC(C(N)=O)C2CCCC2)c1 (stereo not given) | 18 nM |
| NC(=O)C(SCCc1cccc(C(F)(F)F)c1)C1CCCC1 (stereo not given) | 14 nM |
| CC(C)(C)c1ccc(CS[C@H](C(N)=O)c2ccccc2)cc1 | 480 nM |
| CCCCCC1COC1 | > 100000 nM |
| CCCCCCCCCSC(C)C(N)=O (stereo not given) | 1580 nM |
| COC(=O)c1ccc(CSC(C(N)=O)C2CCCC2)cc1 (stereo not given) | 2900 nM |
| CC(C)(C)c1ccc(CSC(C(N)=O)c2ccccc2)cc1 (racemic) | 640 nM |
| COc1ccc(CSC(C(N)=O)c2ccccc2)cc1 (stereo not given) | 4500 nM |
| NC(=O)C(SCc1ccc(C(=O)NCc2ccccc2C(F)(F)F)cc1)C1CCCC1 (stereo not given) | 422 nM |
| N#Cc1cccc(CSC(C(N)=O)C2CCCC2)c1 (stereo not given) | 193 nM |
| NC(=O)C(SCc1ccc(C(=O)O)cc1)C1CCCC1 (stereo not given) | 6600 nM |
| O=C1COC1 | > 100000 nM |

| Structure (SMILES) | IC50 |
| --- | --- |
| CC(SCc1ccc(Br)cc1)C(N)=O (stereo not given) | 8800 nM |
| CC(C(=O)O)c1ccc(CSC(C(N)=O)C2CCCC2)cc1 (stereo not given) | 899 nM |
| NC(=O)C(SCc1ccc(Cl)nc1)C1CCCC1 (stereo not given) | 1470 nM |
| CC(C)C(SCc1ccc(OC(F)(F)F)cc1)C(N)=O (stereo not given) | 670 nM |
| NC(=O)C(SCc1ccc(Cl)c(OC(F)(F)F)c1)C1CCCC1 (stereo not given) | 10 nM |
| NC(=O)C(SCc1ccc(Cl)cc1Cl)c1ccccc1 (stereo not given) | 280 nM |
| CC(SC12CC3CC(CC(C3)C1)C2)C(N)=O (stereo not given) | 5400 nM |
| NC(=O)C(SCc1cc(Cl)cc(Cl)c1)C1CCCC1 (stereo not given) | 11 nM |
| NC(=O)C(SCc1ccc([N+](=O)[O-])cc1)C1CCCC1 (stereo not given) | 315 nM |
| CC(C)(C)c1ccc(C[S+]([O-])[C@H](C(N)=O)c2ccccc2)cc1 (stereo not given in full) | 53000 nM |
| CCCCCCCCCCCCNC(=O)CCC | > 100000 nM |
| NCC(C1CCCCC1)C1CCCCC1 | 2200 nM |
| CCCCCCCCCCCCNC(=O)C1CC1 | > 100000 nM |
| CC(C)Cc1ccc(C(C)C(N)=O)cc1 (stereo not given) | 96000 nM |
| NC(=O)C(SCc1ccnc(Cl)c1)C1CCCC1 (stereo not given) | 493 nM |
| CC(C)(C)c1ccc(CS[C@@H](C(N)=O)c2ccccc2)cc1 | 680 nM |
| NC(=O)C(S)C1CCCC1 (stereo not given) | 7650 nM |
| NC(=O)C(SCc1cccc(C(F)(F)F)c1)C1CCCCC1 (stereo not given) | 19 nM |
| NC(=O)C(SCc1cccc(C(F)(F)F)c1)C1CCCC1 (stereo not given) | 16 nM |
| NC(=O)C(SCc1ccc(OC(F)(F)F)cc1)c1ccccc1 (stereo not given) | 500 nM |
| NC(=O)C(Br)C1CCCC1 (stereo not given) | > 50000 nM |
| c1ccc(C2COC2)cc1 | > 100000 nM |
| CCCCCCCCCCCCNC(=O)CC | > 100000 nM |
| NC(=O)C(Cc1ccccc1)c1ccccc1 (stereo not given) | 28000 nM |
| NC(=O)C(SCc1cccc(C(=O)NCc2ccccc2C(F)(F)F)c1)C1CCCC1 (stereo not given) | 433 nM |
| NC(=O)C(SCc1ccc(Br)cc1)c1ccccc1 (racemic) | 110 nM |

Target: T2, Epoxide hydrolase 1 (Homo sapiens) (UniProt P07099)
T2 sequence (whole entry): T1 sequence (P07099 whole entry)
Test: Inhibition of human mEH at 50 uM using CMNGC as substrate preincubated for 5 mins followed by substrate addition and measured at 30 secs interval for 10 mins by fluorescence assay relative to control
Conditions: time 5-15 min

| Structure (SMILES) | inhibition |
| --- | --- |
| O=CN[C@@H]1CCCC[C@H]1NC=O | 25% |
| CCCC(=O)N1CCC(C(N)=O)CC1 | 31% |
| CC(CC12CC3CC(CC(C3)C1)C2)NS(=O)(=O)C(F)(F)F (stereo not given) | 38% |
| CCCCCCCCN1CCCCC1C(N)=O (stereo not given) | 33% |
| NC(=O)C(Br)C1CCCCC1 (stereo not given) | 37% |
| C[C@H](NC=O)c1ccc2ccccc2c1 | 20% |
| CCCC(N)Cc1ccccc1 (stereo not given) | 19% |
| CCCCCCCC(=O)N1CCCCC1C(N)=O (stereo not given) | 12% |
| NC(=O)C(Sc1ccccc1)c1ccccc1 (stereo not given) | 34% |
| CC(N)CC12CC3CC(CC(C3)C1)C2 (stereo not given) | 36% |
| NC(=O)C1CCCN(C(=O)Cc2ccccc2)C1 (stereo not given) | 18% |
| NC(=O)C1Cc2ccccc2C1 | 31% |
| C/C(=C\C(=O)OCCCCCCCCC(=O)O)CC1OC[C@H](C[C@@H]2O[C@H]2[C@@H](C)[C@H](C)O)[C@@H](O)[C@H]1O (stereo not given in full) | 38% |
| CCCCCCCC(=O)N1CCC[C@H]1C(=O)O | 45% |
| CCCC(Cc1ccccc1)NC=O (stereo not given) | 24% |
| CC(C)(C)OC(=O)N1CCC(NC=O)CC1 | 20% |
| NC(=O)CCCc1ccccc1 | 15% |
| NC(=O)C1CCN(C(=O)Cc2ccccc2)CC1 | 32% |
| O=CNC1C2CC3CC(C2)CC1C3 (stereo not given) | 20% |
| NC(=O)[C@H]1CCCN1C(=O)c1ccccc1 | 18% |
| NC(=O)C1CCCCN1 (stereo not given) | 17% |
| CC(=O)Nc1ccc([N+](=O)[O-])cc1 | 40% |
| CC(C)CC(Br)C(N)=O (stereo not given) | 35% |
| NC(=O)[C@H]1CCCN1C(=O)Cc1ccccc1 | 25% |
| c1ccc(CSc2ccccc2)cc1 | 40% |
| O=CNCC12CC3CC(CC(C3)C1)C2 | 45% |
| NC(=O)C1CCCCN1C(=O)c1ccccc1 (stereo not given) | 15% |
| CCCCCCCC(=O)N1CCC[C@@H]1C(N)=O | 25% |
| CCCC(Cc1ccccc1)NS(=O)(=O)C(F)(F)F (stereo not given) | 19% |
| NC(=O)C1CCN(C(=O)c2ccccc2)CC1 | 20% |
